How the values were obtained:
[1] = Agonist activity at SUR in Wistar rat islets of pancreas assessed as induction of glucose-stimulated insulin secretion preincubated for 1 hr followed by glucose addition measured after 30 mins by sandwich ELISA
Outline: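 Islets from fed male-unspecified Wistar rats (200-250 g), pilocarpine-pretreated i.p., isolated by collagenase, then cultured overnight at 16 mmol/l glucose in CMRL-1066 with L-glutamine, gentamycin and 10% FCS at 37°C. Exposed 1 h to compound in DMSO (5, 10, 15, 20 uM), washed in Ringer HEPES, then 30 min at 37°C with 16.7 mmol/l glucose. Insulin measured by rat insulin sandwich ELISA (A450); EC50 reported.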

Rattus norvegicus [2] = assay: Antihyperglycemic activity in Swiss albino rat model of streptozotocin-induced hyperglycemia assessed as reduction in blood glucose level at 0.36 mg/kg, po measured after 3 hrs by glucometer relative to control; type: functional; parameters: scale not given: the % may be the effect or the level left
Outline: (§1)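 Adult male Swiss albino rats (200-300 g) acclimatized 24 h, then given streptozotocin 60.00 mg/kg i.p. in 0.90% sodium citrate buffer pH 4.50. Those with glucose >250.00 mg/dl at 72 h were used, six per group. Single oral dose; diabetic controls received 1% gum acacia vehicle. Tail blood glucose read by glucometer at 0 and 3 h; % reduction calculated.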

Rattus norvegicus [3] = assay: Antihyperglycemic activity in Swiss albino rat model of streptozotocin-induced hyperglycemia assessed as reduction in blood glucose level at 20 mg/kg, po measured after 3 hrs by glucometer relative to control; type: functional; parameters: scale not given: the % may be the effect or the level left; outline: as §1
[4] = target: T1, Peroxisome proliferator-activated receptor gamma (Homo sapiens, UniProt P37231); assay: Displacement of fluormone-PPARgamma Green from recombinant human N-terminal GST-tagged PPARgamma-LBD by fluorescence polarization assay
T1 sequence (P37231 whole entry): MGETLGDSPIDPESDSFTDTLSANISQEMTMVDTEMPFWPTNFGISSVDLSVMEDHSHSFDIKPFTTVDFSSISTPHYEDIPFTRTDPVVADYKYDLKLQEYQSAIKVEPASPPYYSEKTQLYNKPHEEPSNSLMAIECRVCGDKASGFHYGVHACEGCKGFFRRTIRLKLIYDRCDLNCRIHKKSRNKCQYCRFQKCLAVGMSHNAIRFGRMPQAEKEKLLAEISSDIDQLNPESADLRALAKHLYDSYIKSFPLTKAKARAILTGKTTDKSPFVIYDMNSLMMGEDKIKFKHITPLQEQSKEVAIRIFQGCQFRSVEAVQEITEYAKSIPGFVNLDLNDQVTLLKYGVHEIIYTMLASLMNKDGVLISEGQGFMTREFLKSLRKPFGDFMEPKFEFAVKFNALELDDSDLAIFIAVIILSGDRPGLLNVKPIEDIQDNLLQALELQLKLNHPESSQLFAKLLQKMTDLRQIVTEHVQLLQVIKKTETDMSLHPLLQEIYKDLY

SMILES | EC50 [1] [µM] | Activity (Rattus norvegicus [2]) [%] | Activity (Rattus norvegicus [3]) [%] | IC50 [4] [µM]
CCC1=C(C)CN(C(=O)NCCc2ccc(S(=O)(=O)NC(=O)NC3CCC(C)CC3)cc2)C1=O (stereo unspecified) | 0.73 to 4 | 26.53 | – | –
Cc1nc2ccccc2n(CC(=O)Nc2ccc(S(=O)(=O)NC(=O)Nc3ccccc3)cc2)c1=O | – | – | 25.15 | –
O=C(CN1CC(=O)Nc2ccccc21)Nc1ccc(S(=O)(=O)NC(=S)NC2CCCCC2)cc1 | – | – | 13.08 | –
Cc1nc2ccccc2n(CC(=O)Nc2ccc(S(=O)(=O)NC(=O)NC3CCCCC3)cc2)c1=O | 0.92 | – | 50.58 | 0.482
O=C(CN1CC(=O)Nc2ccccc21)Nc1ccc(S(=O)(=O)NC(=S)Nc2ccccc2)cc1 | – | – | 2.88 | –
O=C1CN(C(=O)CNc2ccc(S(=O)(=O)NC(=O)Nc3ccccc3)cc2)c2ccccc2N1 | – | – | 22.01 | –
Cc1nc2ccccc2n(CC(=O)Nc2ccc(S(=O)(=O)NC(=S)NC3CCCCC3)cc2)c1=O | 2.69 | – | 33.23 | 0.35
CCCCNC(=O)NS(=O)(=O)c1ccc(NCC(=O)N2CC(=O)Nc3ccccc32)cc1 | 1.95 | – | 40.55 | 1.32
CCCCNC(=S)NS(=O)(=O)c1ccc(NC(=O)Cn2c(=O)c(C)nc3ccccc32)cc1 | 2.82 | – | 43.84 | 0.369
O=C(CN1CC(=O)Nc2ccccc21)Nc1ccc(S(=O)(=O)NC(=O)NC2CCCCC2)cc1 | 1.54 | – | 39.81 | 1.15
O=C(CN1CC(=O)Nc2ccccc21)Nc1ccc(S(=O)(=O)NC(=O)Nc2ccccc2)cc1 | – | – | 21.89 | –
CCCCNC(=O)NS(=O)(=O)c1ccc(NC(=O)Cn2c(=O)c(C)nc3ccccc32)cc1 | 0.98 | – | 40.55 | 0.491
CCCCNC(=S)NS(=O)(=O)c1ccc(NC(=O)CN2CC(=O)Nc3ccccc32)cc1 | – | – | 30.75 | –
O=C1CN(C(=O)CNc2ccc(S(=O)(=O)NC(=O)NC3CCCCC3)cc2)c2ccccc2N1 | 1.89 | – | 49.62 | 1.14
Cc1nc2ccccc2n(CC(=O)Nc2ccc(S(=O)(=O)NC(=S)Nc3ccccc3)cc2)c1=O | – | – | 20.54 | –
CCCCNC(=O)NS(=O)(=O)c1ccc(NC(=O)CN2CC(=O)Nc3ccccc32)cc1 | 1.69 | – | 45.1 | 1.29
Cc1ccc(NC(=S)NS(=O)(=O)c2ccc(CCNS(=O)(=O)c3ccccc3)cc2)cc1 | 100 | – | – | –
COc1ccc(NC(=S)NS(=O)(=O)c2ccc(CCNS(=O)(=O)c3ccccc3)cc2)cc1 | 1000 | – | – | –
O=S(=O)(NCCc1ccc(S(=O)(=O)NC(=S)Nc2ccc(Cl)cc2)cc1)c1ccc(Cl)cc1 | 33.3 | – | – | –
COc1ccc(NC(=S)NS(=O)(=O)c2ccc(CCNS(=O)(=O)c3ccc(Cl)cc3)cc2)cc1 | 33.3 | – | – | –
O=C(NC1CCCCC1)NS(=O)(=O)c1ccc(CCNS(=O)(=O)c2ccccc2)cc1 | 12.5 | – | – | –
CC1CCC(NC(=O)NS(=O)(=O)c2ccc(CCNS(=O)(=O)c3ccc(Cl)cc3)cc2)CC1 (stereo unspecified) | 2.04 | – | – | –
CC1CCC(NC(=O)NS(=O)(=O)c2ccc(CCNS(=O)(=O)c3ccc(Br)cc3)cc2)CC1 (stereo unspecified) | 1.6 | – | – | –
CC1CCC(NC(=O)NS(=O)(=O)c2ccc(CCNS(=O)(=O)c3ccccc3)cc2)CC1 (stereo unspecified) | 3.4 | – | – | –
O=C(NC1CCCCC1)NS(=O)(=O)c1ccc(CCNS(=O)(=O)c2ccc(Cl)cc2)cc1 | 3.1 | – | – | –
O=C(NC1CCCCC1)NS(=O)(=O)c1ccc(CCNS(=O)(=O)c2ccc(Br)cc2)cc1 | 2.4 | – | – | –
CC(=O)Nc1ccc(S(=O)(=O)NCCc2ccc(S(=O)(=O)NC(=O)NC3CCC(C)CC3)cc2)cc1C (stereo unspecified) | 7.14 | – | – | –
CC(=O)Nc1ccc(S(=O)(=O)NCCc2ccc(S(=O)(=O)NC(=O)NC3CCC(C)CC3)cc2)cc1 (stereo unspecified) | 20 | – | – | –
O=S(=O)(NCCc1ccc(S(=O)(=O)NC(=S)Nc2ccc(Cl)cc2)cc1)c1ccccc1 | 33.3 | – | – | –

Source: ChEMBL document CHEMBL3877322, “Design, synthesis, molecular modeling and anti-hyperglycemic evaluation of novel quinoxaline derivatives as potential PPARγ and SUR agonists” (Bioorg Med Chem, 2017)
